Read-outs that look alike come from different tables or passages of the source.

The values below come from paper PMC10356740 (Journal of sleep research, 2023).

Data set [1] deals with narcoleptic male orexin/tTA; TetO-DTA mice. Description: EEG/EMG sleep/wake and cataplexy scoring after dosing before dark onset. It counts as in vivo, mouse. A digest of the protocol: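 Crossover in telemetered male DTA mice (n = 7) given 1, 3 or 10 mg/kg s.c. or i.p., or the matching vehicle, 15 min before ZT12, ≥3 d between doses. EEG/EMG were scored for 6 h as hourly and cumulative time per state and as bouts. NREM latency ran from dosing to the first 6 consecutive NREM epochs; REM latency to the first 3 REM epochs. Analysis used 1-way ANOVA or 2-way RM ANOVA (treatment × time), with Holm-Sidak vs vehicle.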

For data set [2] the test system is unchanged. Briefly: EEG spectral power analysis. It counts as in vivo, mouse. Put shortly:
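Male orexin/tTA;TetO-DTA mice (n = 7) with subcutaneous EEG/EMG telemeters received vehicle or 1, 3 or 10 mg/kg (s.c. or i.p. by compound, 10 mL/kg) 15 min before light offset at ZT12. Design was repeated measures in balanced order, ≥3 d apart. Normalized EEG spectra were taken in 0.122 Hz bins and bands: delta 0.5–4, theta 4–9, alpha 9–12, beta 12–30, low gamma 30–60, high gamma 60–100 Hz. Each state needed ≥3 animals. Analysis was 2-way RM ANOVA with Holm-Sidak.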

Data set [3] is classed as in vivo. To be noted: mouse, ip, 10 mg/kg. Put shortly: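 Dosing was 10 mg/kg, s.c. or i.p. by compound, with sparse sampling of plasma and brain. Total drug measured by LC-MS/MS was multiplied by fraction unbound to give free concentrations. Fraction unbound came from 5 μM compound incubated in mouse plasma or brain homogenate by rapid equilibrium dialysis. Parameters were derived by noncompartmental analysis, with terminal half-life by best fit.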

Data set [4] concerns narcoleptic male orexin/tTA; TetO-DTA mice. Briefly: Gross motor activity, running wheel activity and subcutaneous temperature. It counts as in vivo, mouse. A digest of the protocol:
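Gross motor activity came from the implanted subcutaneous telemeter, alongside home-cage running-wheel activity and bouts and subcutaneous temperature, analysed per ZT hour after dosing. Male DTA mice (n = 7), adapted ≥2 weeks to wheels, handling and dosing, received vehicle or 1, 3 or 10 mg/kg s.c. or i.p. 15 min before ZT12 in repeated-measures order. Analysis was 2-way RM ANOVA (treatment × time) with Holm-Sidak.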

Data set [5] in a line: Fraction unbound by rapid equilibrium dialysis. Type of data set: in vitro ADME. As to conditions: mouse. In general terms: Equilibrium dialysis compares concentrations on both sides of a semipermeable membrane.
The subject of data set [6] is Hcrt peptide-deficient and Hcrt neuron-ablated mice. As to conditions: ref Irukayama-Tomobe et al., 2017; cited from earlier work.
The test system of data set [7] is Hcrt receptor-deficient mice. As to conditions: ref Irukayama-Tomobe et al., 2017; cited from earlier work.
The test system of data set [8] is Hcrt-deficient, Hcrt neuron-ablated and wild-type mice. As to conditions: peripheral administration; ref Irukayama-Tomobe et al., 2017; cited from earlier work.
Where [9] appears, read: first post-dosing hour (ZT13), 3 and 10 mg/kg i.p.

As for `CCNC(=O)N1CCC[C@H](NS(C)(=O)=O)[C@@H]1CO[C@H]1CC[C@@H](C(C)C)CC1` [ARN-776, (2R,3S)-N-ethyl-2-{[(cis-4-isopropylcyclohexyl)oxy]methyl}−3-[(methylsulfonyl)amino]piperidine-1-carboxamide], the “Number of Wake bouts across the entire 6-h recording” value in data set [1] (3 mg/kg (p = 0.03) and 10 mg/kg (p = 0.002) i.p.) is given as “significantly reduced the number of Wake bouts”. Moreover, the Cataplexy bout duration result in data set [1] (3 mg/kg i.p., p = 0.046) is given as “modest effect”. Besides, in data set [1] (10 mg/kg i.p., post hoc p = 0.005), the “Cumulative time in Wake” value is listed as “significant effects”. Also, the “Cumulative time in NREM sleep” value in data set [1] (10 mg/kg i.p., post hoc p = 0.028) was “significant effects”. In addition, the “Latency to REM sleep” value in data set [1] (10 mg/kg i.p., vs vehicle) is “delayed REM sleep”. Also, in data set [1] (1–10 mg/kg i.p.), the “NREM bout duration, post hoc test per dose” value is “did not identify any specific dose”; the “REM bout duration, post hoc test per dose” value was “did not identify any specific dose”; the “REM sleep rebound after early suppression” value was “rebound did not reach statistical significance”. In data set [1] (all 3 doses (1, 3, 10 mg/kg i.p.)), the “Percent time in Cataplexy across the 6-h recording” value is listed as “reduced Cataplexy across the 6-h period”. For the same molecule, the “Cumulative time in Cataplexy” value in data set [1] (all 3 doses i.p.) is on record as “cumulative suppression of Cataplexy”. The “Wake bout duration, treatment effect” value in data set [1] (all doses i.p., 6-h recording) is “significant treatment effects”. Further, in data set [1] (entire 6-h recording, i.p.), the REM/NREM ratio entry was “unchanged”. The “Number of NREM bouts” value in data set [1] (first hour post-dosing, only middle and high doses i.p.) was “reduced the number of NREM bouts”. For the same molecule, in data set [1] (first hour, 1–10 mg/kg i.p.), the “Hourly amount of NREM sleep” value was “dose-related changes”, the “Hourly amount of REM sleep” value is “dose-related changes”, the “Hourly amount of Wake” value was “dose-related changes” and the “Number of Wake bouts” value is listed as “dose-related effect”. In data set [1] (first hour, 1–10 mg/kg i.p.), the “Reduction in hourly Cataplexy levels” value is given as “did not reach statistical significance”. Further, in data set [1] (first post-dosing hour (ZT13), all doses i.p.), the Wake bout duration entry is recorded as “increased Wake bout duration”. Further, the “Compensatory NREM sleep after increased wakefulness” value in data set [1] (hours after the first post-dosing hour, i.p.) is “no compensatory increase in NREM sleep”. Further, the “Suppression of cumulative REM sleep” value in data set [1] (lower doses i.p.) is recorded as “limited to the first post-dosing hour”. Also, the “Number of REM bouts” value in data set [1] (only 10 mg/kg i.p.) was “reduced the number of REM bouts”. For the same molecule, the “Latency to NREM sleep” value in data set [1] (only 3 and 10 mg/kg i.p. (not 1 mg/kg), vs vehicle) is recorded as “delayed NREM”. Further, the “Number of Cataplexy bouts” value in data set [1] (only the two highest concentrations i.p.) is “effective during the first and later hours”. For the same molecule, the “Number of Wake bouts” value in data set [1] (second hour, only 10 mg/kg i.p.) is given as “reduced the number of Wake bouts”. Besides, in data set [2] (10 mg/kg i.p., p = 0.04), the “High gamma EEG power during Wake across the entire recording period” value is “significantly increased high gamma”. In data set [2] (ZT13, 3 mg/kg i.p.), the “Waking EEG low and high gamma power” value is “significantly increased”. In addition, the “NREM EEG alpha and high gamma power” value in data set [2] (ZT14, 10 mg/kg i.p.) was “significant reductions”. Also, the “NREM EEG high gamma power” value in data set [2] (ZT15, 10 mg/kg i.p.) is listed as “reduction of high gamma continued into ZT15”. Moreover, the “Waking EEG power in alpha, low gamma and high gamma” value in data set [2] (first post-dosing hour, 10 mg/kg i.p.) is listed as “significantly increased power in all three of these bands”. In data set [3] (brain), the concentration peaked (Cmax) at 13 ng/g; the Tmax (in general, the time at which the peak concentration occurs) is 10 min; the half-life (commonly how long it takes for the measured level to halve) came out at 38 min. In data set [3] (plasma), the exposure AUC(0-t) (as a rule, the area under the concentration-time curve up to a stated or last time point) was 191 ng·h/mL; the highest level (Cmax) was 326 ng/mL; the Tmax was 10 min; the half-life was found to be 125 min. Further, the “Number of running bouts” value in data set [4] (ZT13, 3 and 10 mg/kg i.p.) is recorded as “more running bouts”. The Gross motor activity result in data set [4] (ZT15, highest dose i.p.) is given as “reduced gross motor activity”. In data set [4] (setting [9]), the Gross motor activity result is “significantly increased motor activity”, the Running wheel activity result was “significantly increased running wheel activity” and the “Subcutaneous temperature (Tsc)” value is given as “significantly increased Tsc”. In data set [5] (mouse brain homogenate), the fraction unbound – broadly, the share of the substance not bound to proteins or other matrix – at 5 μM was 0.121. Further, in data set [5] (mouse plasma), the fraction unbound at 5 μM is 0.176.
On to `COc1ccc(-c2cccc(C(=O)N(C)C)c2)cc1S(=O)(=O)Nc1cccc(NCCNC(=O)c2ccccc2N(C)C)c1` [YNT-185], for which the “Sleep onset REM periods (SOREMs)” value in data set [6] was “reduced sleep onset REM periods (SOREMs)”; in data set [7], “but not in Hcrt receptor-deficient mice”. For the same molecule, the Wakefulness result in data set [8] is “promoted wakefulness”.
